According to ChEMBL document CHEMBL1137353, “6-(4-chlorophenyl)-3-substituted-thieno[3,2-d]pyrimidin-4(3H)-one-based melanin-concentrating hormone receptor 1 antagonist” (J Med Chem, 2006):
One block for each compound: values may come before it.

What was measured:
[1] = biological target: Melanin-concentrating hormone receptor 1 (Homo sapiens, UniProt Q99705); experiment: Antagonist activity against human MCH1 receptor stably-expressed in CHO cells by Gal4/Elk1-Luc reporter assay; format: functional, cell-based
Procedure, shortened: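 Human MCHR1 antagonism read out in CHO cells carrying a Gal4/Elk1 luciferase reporter. IC50 values are averages of 2-3 experiments.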

[2] = Total clearance in rat at 3 mg/kg, iv and 10 mg/kg, po; format: ADME, organism-based; settings: in vivo
Procedure, shortened: (§1)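 Rat PK. Dosed in 20% DMSO/21% Solutol in 10 mM MSA (final concentration), n = 2. IV dose 3 mg/kg, PO dose 10 mg/kg. Plasma drug levels measured by LC-MS/MS. Half-life taken from the IV dosing.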

[3] = Half life in rat at 3 mg/kg, iv; format: ADME, organism-based; parameters: dose 3 mg/kg, route intravenous; settings: in vivo; procedure, shortened: as §1
[4] = Volume of distribution in rat at 3 mg/kg, iv and 10 mg/kg, po; format: ADME, organism-based; settings: in vivo, read-out: Vss; procedure, shortened: as §1
[5] = Oral bioavailability in rat at 3 mg/kg, iv and 10 mg/kg, po; format: ADME, organism-based; settings: in vivo; procedure, shortened: as §1
[6] = Dissociation constant, pKa of the compound; format: physicochemical
Mus musculus [7] = experiment: Reduction in body weight of DIO AKR/J mouse relative to control at 10 mg/kg/day, po after 21 days; format: functional; parameters: scale not given: the % may be the effect or the level left
Procedure, shortened: (§2)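 Diet-induced obese AKR/J mice on a high-fat diet (58% kcal fat). Oral dosing once daily for 21 days. Weight change expressed as percentage of pretreatment body weight for each group. Vehicle group and rimonabant (CB1 inverse agonist) used as controls. Mean ± SEM.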

Mus musculus [8] = experiment: Reduction in body weight of DIO AKR/J mouse relative to control at 3 mg/kg/day, po after 21 days; format: functional; parameters: scale not given: the % may be the effect or the level left; procedure, shortened: as §2
Mus musculus [9] = experiment: Reduction in body weight of DIO AKR/J mouse relative to control at 1 mg/kg/day, po after 21 days; format: functional; parameters: scale not given: the % may be the effect or the level left; procedure, shortened: as §2

Melanin-concentrating hormone receptor 1, sequence (Q99705 whole entry, the tested form may be a part): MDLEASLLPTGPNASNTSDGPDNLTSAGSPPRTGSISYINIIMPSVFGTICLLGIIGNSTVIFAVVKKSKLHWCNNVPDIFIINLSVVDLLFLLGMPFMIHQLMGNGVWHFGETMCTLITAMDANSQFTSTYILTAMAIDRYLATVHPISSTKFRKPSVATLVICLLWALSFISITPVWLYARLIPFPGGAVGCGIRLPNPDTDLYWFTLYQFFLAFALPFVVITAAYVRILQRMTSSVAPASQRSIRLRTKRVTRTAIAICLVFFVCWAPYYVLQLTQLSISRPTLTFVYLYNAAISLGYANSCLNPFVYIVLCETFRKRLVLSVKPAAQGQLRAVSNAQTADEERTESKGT

IC50 [1]: 3.1 nM
Compound: O=c1c2sc(-c3ccc(Cl)cc3)cc2ncn1-c1ccc2c(c1)CCC(CN1CCCCC1)C2 (stereo not given)

IC50 [1]: 0.39 nM
Compound: O=c1c2sc(-c3ccc(Cl)cc3)cc2ncn1-c1ccc2cc(CN3CCCCC3)ccc2c1

IC50 [1]: 1410 nM
Compound: O=C(NCCCN1CCCC1)c1ccc2cc(-n3cnc4cc(-c5ccc(Cl)cc5)sc4c3=O)ccc2c1

IC50 [1]: 1.1 nM
Compound: CN(C)CC1CCc2cc(-n3cnc4cc(-c5ccc(Cl)cc5)sc4c3=O)ccc2C1 (stereo not given)

IC50 [1]: 1.3 nM
Compound: O=c1c2sc(-c3ccc(Cl)cc3)cc2ncn1-c1ccc2c(c1)CCC(CN1CCCC1)C2 (stereo not given)

IC50 [1]: 1.3 nM
Compound: CN(C)Cc1cc2cc(-n3cnc4cc(-c5ccc(Cl)cc5)sc4c3=O)ccc2s1

IC50 [1]: 5 nM
Compound: O=C(NCCN1CCCC1)c1ccc2cc(-n3cnc4cc(-c5ccc(Cl)cc5)sc4c3=O)ccc2c1

IC50 [1]: > 10000 nM
Compound: O=C(c1ccc2cc(-n3cnc4cc(-c5ccc(Cl)cc5)sc4c3=O)ccc2c1)N1CCCC1

clearance [2]: 115 mL/min/kg
half-life [3]: 96 min
Vd [4]: 8.5 L/kg
IC50 [1]: 1.1 nM
bioavailability [5]: 21%
Compound: O=c1c2sc(-c3ccc(Cl)cc3)cc2ncn1-c1ccc2oc(CN3CCCC3)cc2c1

IC50 [1]: 31.6 nM
Compound: O=c1c2sc(-c3ccc(Cl)cc3)cc2ncn1-c1ccc2cc(CO)ccc2c1

pKa [6]: 7.91
clearance [2]: 2.9 mL/min/kg
half-life [3]: 354 min
Vd [4]: 0.6 L/kg
IC50 [1]: 5.7 nM
bioavailability [5]: 27.9%
Compound: O=c1c2sc(-c3ccc(Cl)cc3)cc2ncn1-c1ccc2sc(CN3CCC(c4ccccc4)CC3)cc2c1

IC50 [1]: > 10000 nM
Compound: O=c1c2sc(-c3ccc(Cl)cc3)cc2ncn1-c1ccc2ccccc2c1

IC50 [1]: 1.4 nM
Compound: COC[C@H]1CCCN1Cc1cc2cc(-n3cnc4cc(-c5ccc(Cl)cc5)sc4c3=O)ccc2n1C

IC50 [1]: 1.1 nM
Compound: Cn1c(CN2CCCC2)cc2cc(-n3cnc4cc(-c5ccc(Cl)cc5)sc4c3=O)ccc21

IC50 [1]: 0.75 nM
Compound: O=c1c2sc(-c3ccc(Cl)cc3)cc2ncn1-c1ccc2c(c1)CCC(CN1CCCCC1)=C2

clearance [2]: 30.8 mL/min/kg
half-life [3]: 126 min
Vd [4]: 3.6 L/kg
IC50 [1]: 2.5 nM
bioavailability [5]: 36.1%
Compound: O=c1c2sc(-c3ccc(Cl)cc3)cc2ncn1-c1ccc2sc(CN3CC[C@@H](O)C3)cc2c1

IC50 [1]: 0.91 nM
Compound: O=c1c2sc(-c3ccc(Cl)cc3)cc2ncn1-c1ccc2sc(CN3CCCC3)cc2c1

IC50 [1]: 9.5 nM
Compound: COC[C@H]1CCCN1Cc1cc2cc(-n3cnc4cc(-c5ccc(Cl)cc5)sc4c3=O)ccc2o1

IC50 [1]: 29 nM
Compound: O=c1c2sc(-c3ccc(Cl)cc3)cc2ncn1-c1ccc2sc(CN3CCN(c4ccccc4)CC3)cc2c1

clearance [2]: 21.2 mL/min/kg
half-life [3]: 660 min
Vd [4]: 15.7 L/kg
IC50 [1]: 0.87 nM
bioavailability [5]: 57%
Compound: O=c1c2sc(-c3ccc(Cl)cc3)cc2ncn1-c1ccc2c(c1)CCC(CN1CCCC1)=C2

IC50 [1]: 38 nM
Compound: O=c1c2sc(-c3ccc(Cl)cc3)cc2ncn1-c1ccc2sc(CN3CCOCC3)cc2c1

clearance [2]: 80 mL/min/kg
half-life [3]: 180 min
Vd [4]: 16 L/kg
IC50 [1]: 2.7 nM
bioavailability [5]: 67%
Compound: CN(C)CC1=Cc2ccc(-n3cnc4cc(-c5ccc(Cl)cc5)sc4c3=O)cc2CC1

IC50 [1]: > 10000 nM
Compound: O=C(O)c1ccc2cc(-n3cnc4cc(-c5ccc(Cl)cc5)sc4c3=O)ccc2c1

clearance [2]: 39 mL/min/kg
half-life [3]: 546 min
Vd [4]: 20.4 L/kg
IC50 [1]: 5.7 nM
bioavailability [5]: 66%
Compound: CN1CCN(Cc2cc3cc(-n4cnc5cc(-c6ccc(Cl)cc6)sc5c4=O)ccc3s2)CC1
Activity (Mus musculus [7]): 11.8%
Activity (Mus musculus [8]): 3.2%
Activity (Mus musculus [9]): 1.1%

pKa [6]: 8.29
IC50 [1]: 2 nM
Compound: O=c1c2sc(-c3ccc(Cl)cc3)cc2ncn1-c1ccc2sc(CN3CCCCC3)cc2c1

Compound: Cc1c(C(=O)NN2CCCCC2)nn(-c2ccc(Cl)cc2Cl)c1-c1ccc(Cl)cc1 [RIMONABANT]
Activity (Mus musculus [7]): 8.4%
